# Bioassay records from PubChem.
# ALR H2O2 inh: inhibitors of human ALR sulfhydryl oxidase, primary screen, biochemical, H2O2 detection, HRP-luminol luminescence, single point; FAD-linked sulfhydryl oxidase ALR (Homo sapiens), P55789; purified ALR, DTT oxidation; inhibition, % (no concentration beside the values); 290,000 compounds, 3.8% hits; AID 485317, 2010;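 active = mean replicate inhibition above about 79%, with every replicate also reaching it, limit read from the data; inconclusive = only one of the two criteria met; inactive = mean below limit and not every replicate reaching it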
# Target sequence (P55789 whole entry, looked up): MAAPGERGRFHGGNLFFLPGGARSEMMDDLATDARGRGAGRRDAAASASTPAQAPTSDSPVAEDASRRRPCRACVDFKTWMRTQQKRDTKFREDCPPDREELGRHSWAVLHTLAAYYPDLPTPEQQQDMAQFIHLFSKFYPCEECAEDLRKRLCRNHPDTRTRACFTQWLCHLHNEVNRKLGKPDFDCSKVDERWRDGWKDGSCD
# NLRP3 yeast inh: NALP3 inflammasome inhibitors in reconstituted yeast, primary screen, luminescence, uHTS; Yeast reconstituted NLRP3/ASC/caspase-1, beta-gal luminescence, 24 h; inhibition, % at 10 µM; 330,000 compounds, 0.39% hits; AID 2825, 2010;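 active = inhibition of 50% or more; inactive = inhibition below 50%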
# ATG4B inhibitor: ATG4B protease inhibitors, primary screen, biochemical, fluorescence, uHTS; Cysteine protease ATG4B (Homo sapiens), Q9Y4P1; ATG4B cleavage of LC3-PLA2, NBD-HPC fluorescence, 1 h; inhibition, % at 8.33 µM; 340,000 compounds, 0.51% hits; in the data active = inhibition above about 40%
# Target sequence (Q9Y4P1 whole entry, looked up): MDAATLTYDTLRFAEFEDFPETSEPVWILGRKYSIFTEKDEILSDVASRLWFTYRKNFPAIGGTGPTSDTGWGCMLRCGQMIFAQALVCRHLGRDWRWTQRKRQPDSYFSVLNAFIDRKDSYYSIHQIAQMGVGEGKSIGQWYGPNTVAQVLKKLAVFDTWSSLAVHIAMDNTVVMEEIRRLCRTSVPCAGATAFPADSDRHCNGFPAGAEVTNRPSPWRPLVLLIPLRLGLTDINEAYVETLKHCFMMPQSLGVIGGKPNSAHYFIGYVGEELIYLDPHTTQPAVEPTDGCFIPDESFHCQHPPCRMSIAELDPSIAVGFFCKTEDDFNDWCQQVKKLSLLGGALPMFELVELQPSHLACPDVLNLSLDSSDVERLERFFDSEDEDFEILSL
# NALP1 yeast inh: NALP1 inflammasome inhibitors in reconstituted yeast, colorimetric, S. cerevisiae, triplicate retest; inhibition, % at 10 µM; 280,000 compounds, 0.61% hits; S. cerevisiae NALP1/ASC/caspase-1 growth, X-gal OD620, 72 h; in the data active = inhibition mostly above about 24%, no sharp cut-off; inactive = mostly below about 32%
# Calb FLC: C. albicans growth inhibition with fluconazole, primary screen, CaCi-2 strain, Alamar Blue fluorescence. growth inhibition, % (concentration not given with the values). 300,000 compounds, 0.57% hits. C. albicans CaCi-2 (fluconazole-resistant clinical isolate) + fluconazole, 48 h;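 active = growth inhibition above about 58% in most replicates, limit read from the data, passing the limit was not always enough; inconclusive = exactly half the replicates above a set limit; inactive = most replicates below a set limit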;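 also: all wells also contain fluconazole at 8 µg/ml as a sub-toxic cotreatment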
# UCH37 inh: inhibitors of human UCH37 deubiquitinase, primary screen, biochemical, Ub-AMC cleavage, fluorescence | purified proteasome/UCH37 | AID 588478, 2011 | inhibition, % (test concentration not listed) | 330,000 compounds, 0.33% hits;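 active = mean inhibition over replicate wells above about 20%, limit read from the data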
#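 Material: Human UCH37 enzyme supplied as purified proteasome complex | Schedule: 30 min preincubation with enzyme, 25 min cleavage at room temperature | Detection: AMC fluorescence 355/460 nm | Measure: % inhibition of Ub-AMC cleavage fluorescence | Controls: Wells without proteasome as full block, compound-free enzyme plus substrate as uninhibited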
# A number is an active result; - = inactive; ? = inconclusive; . = no result given. Shown are actives, neighbours in structure and some others; about 4.8% of the full set was active somewhere.
SMILES,ALR H2O2 inh,NLRP3 yeast inh,ATG4B inhibitor,NALP1 yeast inh,Calb FLC,UCH37 inh
Cc1ccc(NC2CCCN(C(=O)C3CCCCC3)C2)cc1C (configuration not stated),99,-,-,-,-,-
CCN(CC)S(=O)(=O)c1ccc(N=Nc2c(C)[nH]n(C(N)=S)c2=O)cc1,95,-,-,-,-,-
Cc1ccc(-c2nc3cnccn3c2Nc2ccc3c(c2)OCO3)cc1,.,-,-,-,-,-
COc1ccccc1N1CCN(C(=O)CCn2c(=O)[nH]c3ccsc3c2=O)CC1,-,-,-,-,-,-
Cc1nnc(SCC(=O)Nc2nccs2)n1N,-,-,-,.,-,-
COc1cc(/C=N/Nc2nc3ccccc3o2)cc(OC)c1O,99.0,-,-,-,-,.
S=c1[nH]nc(C2CCCCC2)n1N=Cc1cccs1,.,.,.,.,.,-
COc1ccc2c(c1)C(=NO)c1cc(OC)ccc1-2,96,-,-,.,-,-
COc1ccc(C2NC(=O)CS2)cc1OC (configuration not stated),98,-,-,-,-,-
CCOc1ccc(CNc2ccc(CNc3ncn[nH]3)cc2)cc1,-,-,-,-,102,-
COc1cccc2cc(C(N)=O)c(=NNC(=O)c3ccccc3)oc12,.,.,.,.,.,-
CC(=O)N1CCN=C1SCc1ccc(C(F)(F)F)cc1,99,-,-,-,-,-
CN(C)c1ccc(NC(=O)COC(=O)c2cc(=O)c3ccccc3o2)cc1,99,-,-,-,-,-
CCc1nnc(NC(=O)CSC(=S)N2CCOCC2)s1,-,-,-,-,-,-
O=c1c2oc3ccccc3c2[nH]c(=S)n1-c1ccccc1,92,-,-,-,-,-
COc1ccc(C=NNC(=O)CCCC(=O)NC2CCCCC2)cc1,.,.,.,.,.,-
Cc1c(C=O)c(C=O)c(C)n1Cc1ccccc1,-,-,-,37,-,-
Nc1ccccc1Nc1cc(-c2cccc(Cl)c2)nn1-c1ccccc1,-,-,-,-,-,-
Cc1c(Nc2scc(-c3ccccc3)[n+]2-c2ccccc2)c(=O)n(-c2ccccc2)n1C,-,-,-,-,-,-
CCOc1ccc(NC(=O)CSc2nc3ccsc3c(=O)n2CCC(=O)O)cc1,95,-,-,-,-,-
Cc1nc2ccccn2c1C(=O)NNC(=O)Nc1ccccc1,-,-,-,-,-,-
Cc1ccc(CNC(=O)CC2Nc3c4ccccc4nc(=S)n3C2=O)cc1 (configuration not stated),-,-,.,-,-,-
CCC(=O)N1CCN(c2ccc(Cl)cc2NC(=O)c2ccc3c(c2)OCCO3)CC1,-,-,-,.,90,-
CCCOc1ccc(C(=O)NNC(=S)NC(C)=O)cc1,-,-,-,-,102,-
CC(C)N=c1scc(-c2ccco2)n1/N=C/c1ccc(O)c(O)c1,98.6,-,-,-,.,.
SMILES,ALR H2O2 inh,NLRP3 yeast inh,ATG4B inhibitor,NALP1 yeast inh,Calb FLC,UCH37 inh
CNC(=S)Nc1ccc(Nc2ccccc2)cc1,99,-,-,-,-,-
CCCCNc1c(-c2ccc(OC)c(Sc3ccc(OC)cc3)c2)nc2cnccn12,-,-,-,.,.,-
CC(=NOC(=O)c1ccccc1)c1c(C)nc2cc(C)ccn12,.,.,.,.,.,-
Cc1ccc(C)c(S(=O)(=O)Nc2ccc(O)cc2)c1,-,-,-,-,-,-
COc1ccc(NC2CCN(C3CC(=O)N(c4ccc(F)c(Cl)c4)C3=O)CC2)cc1 (configuration not stated),82.3,-,-,-,-,-
Cc1cnc(NC(=O)Cc2ccc(S(=O)(=O)N3CCOCC3)s2)s1,92,-,-,.,.,.
CC(C)Oc1ccccc1C=NNC(=O)C1CC1,.,.,.,.,.,-
CC(=O)Nc1ccc(S[C@@H](CCN2CC[C@H](O)CCC2=O)c2ccccc2)cc1,98.7,-,-,.,.,-
COc1ccc(C=NOCC(=O)N2CC3(C)CC2CC(C)(C)C3)cc1 (configuration not stated),.,.,.,.,.,-
CC1=CC2=C(OC1N(C)C)c1cccc3cccc(c13)C2=O (configuration not stated),-,-,-,-,96,.
COc1ccc(C(C)=NNC(=O)c2ccncc2)cc1,.,.,.,.,.,-
CCOc1ccc(NC(=O)CSc2nnc(-c3ccccc3)n2N)cc1,-,-,-,-,-,-
CCCc1cc(C(=O)Nc2sc(C)c(CC)c2C#N)no1,.,-,-,-,-,-
Cc1ccnc(N/C=C(/NC(=O)c2ccccc2)C(=O)NN=Cc2ccc(F)cc2)n1,.,.,.,.,.,-
CC1(C)CC(=O)C(C=NCCc2ccc(O)cc2)=C(O)C1,96,-,-,-,-,-
Cn1cc(C(=O)NN=Cc2ccc([N+](=O)[O-])cc2)c2ccccc21,.,.,.,.,.,-
O=C(Cn1c(-c2ccccc2)noc1=O)Nc1ccc(N2CCCCCC2)cc1,-,-,-,36,-,-
CS(=O)(=O)Nc1ccc(OCc2ccccc2)cc1,-,-,-,-,-,-
O=S(=O)(c1ccc(NC(=S)NN=Cc2cccc(Oc3ccccc3)c2)cc1)N1CCOCC1,.,.,.,.,.,-
COc1ccc2nc(NC(=O)c3ccccc3[N+](=O)[O-])sc2c1,-,-,-,30.0,-,-
O=C(O)c1cccc(Cn2c(Cl)c(C=NNC(=O)c3cc4ccccc4cc3O)sc2=O)c1,.,.,.,.,.,22.4
O=C(NNc1ccc([N+](=O)[O-])cc1[N+](=O)[O-])c1ccco1,98.4,-,-,-,-,-
NS(=O)(=O)c1ccc(NN=Cc2ccc[nH]2)c([N+](=O)[O-])c1,.,.,.,.,.,-
COc1ccc(NC(=O)CSCc2cc(=O)n3ccsc3n2)cc1,-,-,-,-,-,-
COc1ccccc1/C=C/C=c1sc2nc(=O)c(Cc3ccccc3)nn2c1=O,.,.,.,.,.,-
SMILES,ALR H2O2 inh,NLRP3 yeast inh,ATG4B inhibitor,NALP1 yeast inh,Calb FLC,UCH37 inh
Cc1ccc(NC(=O)CSc2nc(=O)n(CCCN3CCOCC3)c3c2CCCC3)cc1F,97.5,-,-,.,-,-
CCOc1cc(/C=N/NC(=O)c2cccc(S(=O)(=O)N3CCCC3)c2)ccc1OCC(=O)N(C)C,-,-,-,.,-,.
O=C(O)c1ccc(C=NN2CCN(Cc3cccc4ccccc34)CC2)cc1,.,.,.,.,.,-
FC(F)(F)c1cccc(-n2cc(-c3ccccc3)[nH]c2=S)c1,-,-,-,-,-,-
Cc1cc(=O)[nH]c(SCC(=O)N2CCCc3ccccc32)n1,-,-,-,-,-,-
O=C(Nc1cccc(-c2cn3ccccc3n2)c1)c1ccccc1,95,-,-,-,-,-
Cc1oc(-c2cccs2)nc1CS(=O)CC(=O)NCCc1ccccc1 (configuration not stated),98,-,-,-,-,-
